High-throughput results from PubChem.
In the library only some 1.9% were active in any assay of this set; here they are far more common.
RanGTP-Impb inh: disruptors of Ran-importin-beta complex formation – biochemical, FRET, CFP-Ran, YFP-importin-beta, homogeneous, primary screen | AID 2216 | hit rate 1.1% among 300,000 | inhibition, % (concentration not given with the values) | cell-free CFP-Ran/YFP-importin-beta FRET ratio;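 active = more than half of the replicate wells show a fall in the fluorescence ratio signal beyond about 16%, limit read from the data, passing the limit was not always enough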;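 note: 0% = DMSO wells and 100% = Ran loaded with GDP instead of GTP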
Runt-SMMHC FRET: Runt domain-CBFb-SMMHC interaction inhibition. Q01196+Q13951. Cerulean-Runt/Venus-CBFb-SMMHC FRET ratio 530/480, 1 h. inhibition, % at 20 µM. hit rate 0.74% among 220,000;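 active = mean inhibition across duplicate retests at 20 µM reaching about 50%, limit read from the data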;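 note: 0% = DMSO wells and 100% = wells with excess untagged CBFb-SMMHC; inhibitors lower the FRET ratio by blocking Runt binding to CBFb-SMMHC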
Target sequence (Q01196 whole entry, looked up, the tested form may be a part): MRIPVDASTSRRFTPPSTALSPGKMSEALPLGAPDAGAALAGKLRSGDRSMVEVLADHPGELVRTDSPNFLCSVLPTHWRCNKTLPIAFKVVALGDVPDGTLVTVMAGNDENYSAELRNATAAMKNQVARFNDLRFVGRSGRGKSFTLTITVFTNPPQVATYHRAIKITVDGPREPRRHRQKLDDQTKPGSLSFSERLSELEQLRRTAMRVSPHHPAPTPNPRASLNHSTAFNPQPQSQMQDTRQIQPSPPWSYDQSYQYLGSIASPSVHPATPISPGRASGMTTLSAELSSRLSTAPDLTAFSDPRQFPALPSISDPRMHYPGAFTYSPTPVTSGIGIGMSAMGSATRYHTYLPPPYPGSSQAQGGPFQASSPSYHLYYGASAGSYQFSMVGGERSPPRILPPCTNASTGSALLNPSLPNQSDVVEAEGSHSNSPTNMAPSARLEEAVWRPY
Target sequence (Q13951 whole entry, looked up, the tested form may be a part): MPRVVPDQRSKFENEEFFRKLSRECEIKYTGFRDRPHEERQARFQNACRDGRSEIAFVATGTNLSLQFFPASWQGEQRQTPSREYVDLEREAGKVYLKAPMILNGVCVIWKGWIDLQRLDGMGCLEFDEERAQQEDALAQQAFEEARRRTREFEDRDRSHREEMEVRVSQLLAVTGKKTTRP
Runt-CBFb FRET: Runt domain-CBFb interaction inhibition | Q01196+Q13951 | Cerulean-Runt/Venus-CBFb FRET ratio 530/480, 1 h | inhibition, % at 20 µM | hit rate 0.46% among 220,000;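 active = inhibition over about 50% at 20 µM in the single-dose screen, limit read from the data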;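 note: 0% = DMSO wells and 100% = excess unlabeled CBFb competitor control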
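test system = Cerulean-tagged RUNX1 Runt domain (FRET donor) fusion protein | reagent = Venus-CBFb binding partner, 100 nM | incubation = protein complex preformed 1 h, compound exposure 1 h, room temperature, dark | detection = FRET fluorescence | read-out basis = loss of energy transfer signal | controls = 5 µM unlabeled CBFb as full-inhibition high control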
Hck-Nef inh: blocks Nef-activated human Hck kinase; P08631; Recombinant Hck-YEEI plus Nef, Z-Lyte FRET kinase assay; inhibition, % at 20 µM; hit rate 0.68% among 220,000; AID 463187;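 active = Hck-Nef kinase inhibition above about 50%, limit read from the data; inactive = inhibition below that limit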;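 note: 0% = DMSO with Hck plus Nef and 100% = Hck alone without Nef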
* hit, by the source's call.

For O=C(CC1SC(=NCCc2ccccc2)N(/N=C/c2cccs2)C1=O)Nc1ccc(Cl)cc1 (stereo unspecified) the results were RanGTP-Impb inh -1, Runt-SMMHC FRET 0, Runt-CBFb FRET 0 and Hck-Nef inh -1.
Screening COc1ccc(N(C(=O)c2snc(C(N)=O)c2N)C(C(=O)NC2CCCC2)c2ccco2)cc1 (stereo unspecified) returned RanGTP-Impb inh 1.
For CN(C)c1ccc(/C=c2/sc3n(c2=O)NC2(c4ccccc4)N(C)C(=O)N(C)C2(c2ccccc2)N=3)cc1 (stereo unspecified) the results were RanGTP-Impb inh 20*, Runt-SMMHC FRET -43, Runt-CBFb FRET -12 and Hck-Nef inh -20.
For N#Cc1c(N)n(CCc2ccc(F)cc2)c2nc3ccccc3nc12 the results were RanGTP-Impb inh 44*, Runt-SMMHC FRET 77*, Runt-CBFb FRET 93* and Hck-Nef inh 9.
Screening O=C(Cn1cccc1C(=O)c1ccccc1)NCc1cccc(Cl)c1 returned RanGTP-Impb inh 0, Runt-SMMHC FRET 1, Runt-CBFb FRET 0 and Hck-Nef inh 22.
For CCC1C/C(=C/c2ccco2)C(=O)/C(=C/c2ccco2)C1 (stereo unspecified) the results were Runt-SMMHC FRET -22, Runt-CBFb FRET 10 and Hck-Nef inh 62*.
`COC(=O)c1c(C)c2c(C)cc3ccccn3c-2c1C(=O)OC` gave RanGTP-Impb inh -1, Runt-SMMHC FRET -34, Runt-CBFb FRET -9 and Hck-Nef inh -3.
`CC1CCN(C(=O)CSc2nnc(-c3cc4ccccc4cc3O)n2Cc2ccco2)CC1` gave RanGTP-Impb inh 39*, Runt-SMMHC FRET 24, Runt-CBFb FRET 26 and Hck-Nef inh 5.
`Cc1ccc(C(=O)/C=C\NCc2ccccc2)cc1` gave RanGTP-Impb inh -1, Runt-SMMHC FRET -6, Runt-CBFb FRET 0 and Hck-Nef inh 8.
`CC(C)NC(=O)COc1nncc2ccccc12` gave RanGTP-Impb inh 2, Runt-SMMHC FRET -1, Runt-CBFb FRET 2 and Hck-Nef inh 15.
Screening Cc1ccccc1C1c2[nH]c3ccccc3c2C[C@H]2C(=O)N(c3ccccc3C(=O)NCCCN3CCOCC3)C(=O)N12 (stereo partly specified) returned RanGTP-Impb inh 5.
`Cc1c(CN2CCCC(C(=O)c3cccc(OC(C)C)c3)C2)c(=O)n(-c2ccccc2)n1C` (stereo unspecified) gave RanGTP-Impb inh -3, Runt-SMMHC FRET 4, Runt-CBFb FRET 0 and Hck-Nef inh 15.
For Cc1cccc2cc3c(NC(=O)C(C)(C)C)nn(CC(C)C)c3nc12 the results were RanGTP-Impb inh 80*.
Screening CN(CCc1nc2ccc(Cl)cc2[nH]1)Cc1nc(CC2CC2)no1 returned RanGTP-Impb inh -4, Runt-SMMHC FRET -1, Runt-CBFb FRET 1 and Hck-Nef inh -12.
Screening O=[N+]([O-])c1ccc(-c2cn3nc(-c4ccccc4)c(-c4ccccc4)nc3n2)cc1 returned RanGTP-Impb inh 42*, Runt-SMMHC FRET 81, Runt-CBFb FRET -130 and Hck-Nef inh 17.
For C/C=C/C=C/[C@H]1Cc2cc(O)cc(O)c2O1 the results were RanGTP-Impb inh 22*, Runt-SMMHC FRET -22, Runt-CBFb FRET 4 and Hck-Nef inh 45.
For Cc1ccc(C)c(-c2nnc(NC(=O)Cc3ccc(F)cc3)o2)c1 the results were RanGTP-Impb inh -7.
Screening Nc1nc(-c2ccccc2)[nH]c(=O)c1N=O returned RanGTP-Impb inh -1, Runt-SMMHC FRET -3, Runt-CBFb FRET 2 and Hck-Nef inh 15.
Screening CCn1cc(Br)c(C(=O)Nc2ccc(Cl)c(Cl)c2)n1 returned RanGTP-Impb inh 57*, Runt-SMMHC FRET 3, Runt-CBFb FRET -4 and Hck-Nef inh 5.
CCOC(=O)N1CCc2c(sc(NC(=O)CCS(=O)(=O)c3ccccc3)c2C(N)=O)C1 was read as RanGTP-Impb inh -3.
For CCC1OC2(C)OC(=N)C1(C#N)C(C#N)(C#N)C2c1ccccc1 (stereo unspecified) the results were RanGTP-Impb inh 33*, Runt-SMMHC FRET 67, Runt-CBFb FRET 22 and Hck-Nef inh 17.
For CCCN1CCc2c(sc(NC(=O)C3CCN(S(=O)(=O)c4cccs4)CC3)c2C(N)=O)C1 the results were RanGTP-Impb inh 151*.
Screening CCCCn1nc(C(=O)Oc2ccc3c(C)cc(=O)oc3c2)c2ccccc2c1=O returned RanGTP-Impb inh 4, Runt-SMMHC FRET 58*, Runt-CBFb FRET 30 and Hck-Nef inh 36.
`COc1ccc(-c2cn(-c3ccccc3)c3[n+]2CCS3)cc1` gave RanGTP-Impb inh 4, Runt-SMMHC FRET 0, Runt-CBFb FRET -1 and Hck-Nef inh 3.
CSc1ccc(CN(C)C(=O)CNC(=O)c2sc3ccccc3c2Cl)cc1 was read as RanGTP-Impb inh 4.
For O=C(Nc1cnn(Cc2ccccc2)c1)c1cc2nc(-c3ccco3)cc(C(F)(F)F)n2n1 the results were RanGTP-Impb inh 17*, Runt-SMMHC FRET 6, Runt-CBFb FRET -4 and Hck-Nef inh 1.
Screening N#CCc1cnc2ccccc2n1 returned RanGTP-Impb inh 29*, Runt-SMMHC FRET -5, Runt-CBFb FRET 1 and Hck-Nef inh 16.
`CCCCNC(=O)c1cc2c(=O)n3cccc(C)c3nc2n(CCN2CCOCC2)c1=N` gave RanGTP-Impb inh 150*, Runt-SMMHC FRET 62*, Runt-CBFb FRET 100* and Hck-Nef inh 30.
`Cc1ccc2cc3c(NC(=O)C4CCCO4)nn(CC(C)C)c3nc2c1` (stereo unspecified) gave RanGTP-Impb inh 31*, Runt-SMMHC FRET 32, Runt-CBFb FRET 21 and Hck-Nef inh 11.
For O=c1[nH]cc(COCc2ccccc2)c(=O)[nH]1 the results were RanGTP-Impb inh 7, Runt-SMMHC FRET -2, Runt-CBFb FRET -1 and Hck-Nef inh 2.
`Cc1cc(/C=c2\sc3nc4ccccc4n3c2=O)c(C)n1-c1ccc(C(=O)O)cc1` gave RanGTP-Impb inh inconclusive, Runt-SMMHC FRET 38, Runt-CBFb FRET 18 and Hck-Nef inh -2.
For O=C(CN1C(=O)NC2(CCCCC2)C1=O)Oc1ccc2c(C(F)(F)F)cc(=O)oc2c1 the results were RanGTP-Impb inh 33*.
For CCCCOC(=O)c1ccc(-c2ccc(/C=N/NC(=S)NCC)o2)cc1 the results were RanGTP-Impb inh 43*, Runt-SMMHC FRET 9, Runt-CBFb FRET 3 and Hck-Nef inh 2.
Screening Cc1ccc(N(C(=O)c2snc(C(N)=O)c2N)C(C(=O)NCCC(C)C)c2ccco2)cc1 (stereo unspecified) returned RanGTP-Impb inh -1, Runt-SMMHC FRET 9, Runt-CBFb FRET -3 and Hck-Nef inh 75*.
For CSCC(C)N1CCC(n2nccc2NC(=O)c2ccc3c(c2)OCO3)CC1 (stereo unspecified) the results were RanGTP-Impb inh 11.
Screening Cc1ccc(NC(=O)C2CCCN2C(=O)OCc2ccccc2)cc1F (stereo unspecified) returned RanGTP-Impb inh 8.
Cc1ccc2nc(NCc3ccccc3)c(C=NCc3ccccc3)c(=O)n2c1 was read as RanGTP-Impb inh 1, Runt-SMMHC FRET 0, Runt-CBFb FRET -6 and Hck-Nef inh -10.
